{"source": "ChEMBL document CHEMBL1157621", "about": "“Synthesis, biological activity, and molecular modeling studies of 1H-1,2,3-triazole derivatives of carbohydrates as alpha-glucosidases inhibitors” (J Med Chem, 2010)", "key": {"[1]": {"target": "Alpha-glucosidase MAL12 (Saccharomyces cerevisiae S288c, UniProt P53341)", "sequence (P53341 whole entry)": "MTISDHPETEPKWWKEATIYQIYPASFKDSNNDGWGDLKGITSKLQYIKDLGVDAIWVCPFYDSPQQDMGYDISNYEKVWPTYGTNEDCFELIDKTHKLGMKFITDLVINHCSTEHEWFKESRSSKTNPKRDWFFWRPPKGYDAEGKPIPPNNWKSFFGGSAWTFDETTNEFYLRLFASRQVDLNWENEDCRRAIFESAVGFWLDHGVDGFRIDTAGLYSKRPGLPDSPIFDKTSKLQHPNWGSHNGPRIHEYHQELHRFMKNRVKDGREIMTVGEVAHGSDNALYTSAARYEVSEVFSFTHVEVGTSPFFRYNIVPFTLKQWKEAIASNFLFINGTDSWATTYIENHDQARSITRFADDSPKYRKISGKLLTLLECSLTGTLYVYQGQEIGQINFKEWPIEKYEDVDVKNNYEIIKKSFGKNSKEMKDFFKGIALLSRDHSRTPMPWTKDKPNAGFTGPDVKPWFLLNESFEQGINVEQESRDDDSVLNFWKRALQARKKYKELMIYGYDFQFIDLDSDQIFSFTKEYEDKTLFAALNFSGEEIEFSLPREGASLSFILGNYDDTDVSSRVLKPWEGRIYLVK", "experiment": "Inhibition of yeast alpha-glucosidase MAL12 assessed as inhibition of p-nitrophenol release by spectrophotometry", "summary_of_the_method": "(§1)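 Yeast maltase activity was followed by p-nitrophenol release from p-nitrophenyl-α-D-glucopyranoside at 405 nm. IC50 was defined as the concentration giving 50% inhibition under assay conditions. Acarbose was tested in the same assay, and the ratio was taken as acarbose IC50 over compound IC50.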"}, "[2]": {"target": "Alpha-glucosidase MAL12 (Saccharomyces cerevisiae S288c) (UniProt P53341)", "sequence (P53341 whole entry)": "as above", "experiment": "Inhibition of yeast alpha-glucosidase MAL12 assessed as inhibition of p-nitrophenol release at 500 uM by spectrophotometry relative to control", "summary_of_the_method": "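Baker's yeast maltase, with p-nitrophenyl-α-D-glucopyranoside as substrate. Released p-nitrophenol was read at 405 nm. Compounds were screened at a fixed 500 μM, and activity was expressed as percent inhibition relative to a no-inhibitor control assay. Acarbose served as comparator.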"}, "[3]": {"test_system": "Rattus norvegicus", "experiment": "Hypoglycemic activity in maltose-fed Wistar rat assessed as reduction in postprandial blood glucose level at 50 mg/kg, po administered 5 mins before maltose challenge measured after 30 mins of maltose infusion"}, "[4]": {"test_system": "Rattus norvegicus", "experiment": "Hypoglycemic activity in maltose-fed Wistar rat assessed as reduction in postprandial blood glucose level at 50 mg/kg, po administered 5 mins before maltose challenge measured after 60 mins of maltose infusion"}, "[5]": {"target": "Alpha-glucosidase MAL12 (Saccharomyces cerevisiae S288c) (UniProt P53341)", "experiment": "Ratio of acarbose IC50 to compound IC50 for yeast alpha-glucosidase MAL12", "summary_of_the_method": "as §1"}}, "note": "Activity calls are given as the source filed them.", "data": [{"smiles": "CO[C@@H]1O[C@H](Cn2cc(COC3CCCCO3)nn2)[C@H]2OC(C)(C)O[C@@H]12", "note": "(some centres not stated)", "values": [{"measurement": "IC50", "setting": "[1]", "result": 24.7, "unit": "µM"}, {"measurement": "inhibition", "setting": "[2]", "result": 79.5, "unit": "%"}]}, {"smiles": "C[C@H]1O[C@H](O[C@H]2[C@H](O)[C@@H](O)[C@@H](O[C@H]3[C@H](O)[C@@H](O)C(O)O[C@@H]3CO)O[C@@H]2CO)[C@H](O)[C@@H](O)[C@@H]1N[C@H]1C=C(CO)[C@@H](O)[C@H](O)[C@H]1O", "note": "(some centres not stated)", "values": [{"measurement": "Activity", "setting": "[3]", "result": "Active"}, {"measurement": "Activity", "setting": "[4]", "result": "Active"}, {"measurement": "inhibition", "setting": "[2]", "result": 48.1, "unit": "%"}]}, {"smiles": "CC1(C)O[C@H]2O[C@H](Cn3cc(C4=CCCCC4)nn3)[C@H](O)[C@H]2O1", "values": [{"measurement": "inhibition", "setting": "[2]", "result": 33.3, "unit": "%"}]}, {"smiles": "CCC(C)(O)c1cn(C[C@H]2O[C@@H](OC)[C@@H]3OC(C)(C)O[C@@H]32)nn1", "note": "(some centres not stated)", "values": [{"measurement": "inhibition", "setting": "[2]", "result": 41.1, "unit": "%"}]}, {"smiles": "CO[C@@H]1O[C@H](Cn2cc(-c3ccccc3)nn2)[C@H]2OC(C)(C)O[C@@H]12", "values": [{"measurement": "Activity", "setting": "[3]", "result": "Active"}, {"measurement": "Activity", "setting": "[4]", "result": "Active"}, {"measurement": "IC50", "setting": "[1]", "result": 14.9, "unit": "µM"}, {"measurement": "inhibition", "setting": "[2]", "result": 94.4, "unit": "%"}]}, {"smiles": "CC1(C)O[C@H]2O[C@H](Cn3cc(CO)nn3)[C@H](O)[C@H]2O1", "values": [{"measurement": "inhibition", "setting": "[2]", "result": 68.8, "unit": "%"}]}, {"smiles": "CO[C@@H]1O[C@H](Cn2cc(COc3ccccc3)nn2)[C@H]2OC(C)(C)O[C@@H]12", "values": [{"measurement": "Activity", "setting": "[3]", "result": "Active"}, {"measurement": "Activity", "setting": "[4]", "result": "Active"}, {"measurement": "Ratio IC50", "setting": "[5]", "result": 20}, {"measurement": "IC50", "setting": "[1]", "result": 5.7, "unit": "µM"}, {"measurement": "inhibition", "setting": "[2]", "result": 98.4, "unit": "%"}]}, {"smiles": "CO[C@@H]1O[C@H](Cn2cc(C3=CCCCC3)nn2)[C@H]2OC(C)(C)O[C@@H]12", "values": [{"measurement": "Ratio IC50", "setting": "[5]", "result": 25}, {"measurement": "IC50", "setting": "[1]", "result": 3.8, "unit": "µM"}, {"measurement": "inhibition", "setting": "[2]", "result": 98.1, "unit": "%"}]}, {"smiles": "CCCc1cn(C[C@H]2O[C@@H](OC)[C@@H]3OC(C)(C)O[C@@H]32)nn1", "values": [{"measurement": "inhibition", "setting": "[2]", "result": 44.9, "unit": "%"}]}, {"smiles": "CC1(C)O[C@H]2O[C@H](Cn3cc(-c4ccccc4)nn3)[C@H](O)[C@H]2O1", "values": [{"measurement": "inhibition", "setting": "[2]", "result": 87.9, "unit": "%"}]}, {"smiles": "CO[C@@H]1O[C@H](Cn2cc(C(C)(C)O)nn2)[C@H]2OC(C)(C)O[C@@H]12", "values": [{"measurement": "inhibition", "setting": "[2]", "result": 60.2, "unit": "%"}]}, {"smiles": "CCOC(=O)c1cn(C[C@H]2O[C@@H](OC)[C@@H]3OC(C)(C)O[C@@H]32)nn1", "values": [{"measurement": "IC50", "setting": "[1]", "result": 15.1, "unit": "µM"}, {"measurement": "inhibition", "setting": "[2]", "result": 98, "unit": "%"}]}, {"smiles": "CO[C@@H]1O[C@H](Cn2cc(CCCCl)nn2)[C@H]2OC(C)(C)O[C@@H]12", "values": [{"measurement": "inhibition", "setting": "[2]", "result": 99.5, "unit": "%"}]}, {"smiles": "CO[C@@H]1O[C@H](Cn2cc(C3(O)CCCCC3)nn2)[C@H]2OC(C)(C)O[C@@H]12", "values": [{"measurement": "Ratio IC50", "setting": "[5]", "result": 20}, {"measurement": "IC50", "setting": "[1]", "result": 5.2, "unit": "µM"}, {"measurement": "inhibition", "setting": "[2]", "result": 98.5, "unit": "%"}]}, {"smiles": "CC1(C)O[C@H]2[C@@H](O1)[C@@H](Cn1cc(-c3ccccc3)nn1)O[C@@H]1OC(C)(C)O[C@@H]12", "values": [{"measurement": "inhibition", "setting": "[2]", "result": 99.4, "unit": "%"}]}, {"smiles": "CO[C@@H]1O[C@H](Cn2cc(CO)nn2)[C@H]2OC(C)(C)O[C@@H]12", "values": [{"measurement": "inhibition", "setting": "[2]", "result": 46.5, "unit": "%"}]}, {"smiles": "CC1(C)O[C@H]2O[C@H]([C@H]3COC(C)(C)O3)[C@@H](n3cc(-c4ccccc4)nn3)[C@H]2O1", "values": [{"measurement": "inhibition", "setting": "[2]", "result": 73.1, "unit": "%"}]}]}
